The test system of assay [1] is H4. As to the kind of experiment: Increase in ratio of light chain 3 subunit 2 to light chain 3 subunit 1 in human H4 cells at 5.4 uM after 4 hrs by Western blot. The assay is classed as functional, cell-based. A digest of the protocol:
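H4 cells were exposed to compound for 4 h, then lysed. Lysates were blotted with anti-LC3 antibody, with actin as loading control, and the LC3II/LC3I band ratio was taken.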
A general note: A western blot detects proteins with antibodies after separation by electrophoresis.

Assay [2] relates to H4. As to the kind of experiment: Reduction of poly(Q) level in human H4 cells expressing EGFP-Q79-HA after 24 hrs. The assay is classed as functional, cell-based. A digest of the protocol: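 H4 cells were transiently transfected with an EGFP-Q79-HA expression vector. The medium was replaced 6 h after transfection and compounds were added. Poly(Q) was detected with anti-HA antibody.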

Assay [3] has as its system H4. As to the kind of experiment: Increase in light chain 3-GFP+ autophagosome vesicle area per cell in human H4 cells at 5.4 uM after 24 hrs by high throughput fluorescence microscopy relative to control. The assay is classed as functional. The method in brief: (§1)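 H4 cells stably expressing LC3-GFP, seeded in 96-well plates and exposed to compound for 24 h; fixed in 4% paraformaldehyde, nuclei stained with 3 μg/ml DAPI. Automated fluorescence microscopy scored number, size and intensity of LC3-GFP spots; values expressed relative to DMSO-treated wells, rapamycin positive control. Triplicate wells, mean ± SD; experiments repeated three times.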

Assay [4] concerns the target T1, Serine/threonine-protein kinase mTOR (Homo sapiens, UniProt P42345). Put plainly: Effect on mTOR phosphorylation in human H4 cells at 5.4 uM after 4 hrs. The assay is classed as cell-based. A digest of the protocol:
(§2)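 H4 cells treated with compound for 4 h; lysates analysed by Western blot using anti-phospho/non-phospho mTOR antibody, with actin as loading control; rapamycin used for comparison. Cells grown in DMEM with 10% FBS, penicillin/streptomycin, 2 mM L-glutamine at 37°C, 5% CO2.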

Assay [5] concerns H4. Put plainly: Increase in light chain 3-GFP+ autophagosome vesicle intensity per cell in human H4 cells at 5.4 uM after 24 hrs by high throughput fluorescence microscopy relative to control. The assay is classed as functional. The method in brief:
as §1

In assay [6] the test system is H4. Put plainly: Increase in light chain 3-GFP+ autophagosome vesicle number per cell in human H4 cells at 5.4 uM after 24 hrs by high throughput fluorescence microscopy relative to control. The format is functional. A digest of the protocol: (§3)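 H4 cells stably expressing LC3-GFP, kept in DMEM/10% FBS at 37°C, 5% CO2, were seeded in 96-well plates and exposed to compound for 24 h. Cells were then fixed in 4% paraformaldehyde and stained with 3 μg/ml DAPI. Automated fluorescence microscopy scored the number, size and intensity of LC3-GFP spots. Values are percent of DMSO wells, in triplicate, mean ± SD. Rapamycin served as positive control.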

For assay [7], the system named is H4. Put plainly: Effect on FYVE-RFP+ vesicle intensity per cell in human H4 cells after 2 hrs relative to control. Also on record: concentration or dose not given beside the values. The format is functional. The method in brief:
(§4)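 H4 cells stably expressing FYVE-RFP (H4-FYVE), grown in DMEM with 10% FBS, penicillin/streptomycin and 2 mM L-glutamine at 37°C, 5% CO2, seeded in 96-well plates and exposed to compound. Fixed in 4% paraformaldehyde, nuclei stained with 3 μg/ml DAPI, FYVE-RFP+ vesicles quantified by high-throughput fluorescence microscopy against DMSO control. Triplicate wells, mean ± SD.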

Assay [8] deals with H4. As to the kind of experiment: Effect on FYVE-RFP+ vesicle intensity per cell in human H4 cells after 4 hrs relative to control. The assay is classed as functional. Also on record: concentration or dose not given beside the values. A digest of the protocol: as §4
Assay [9] has as its system H4. As to the kind of experiment: Effect on FYVE-RFP+ vesicle intensity per cell in human H4 cells after 8 hrs relative to control. The format is functional. Set-up: concentration or dose not given beside the values. The method in brief:
as §4

The test system of assay [10] is H4. Put plainly: Increase in long-lived protein degradation in human H4 cells after 1 hr relative to control. The format is functional. Also on record: concentration or dose not given beside the values.
The subject of assay [11] is H4. Put plainly: Increase in long-lived protein degradation in human H4 cells after 2 hrs relative to control. Also on record: concentration or dose not given beside the values. The format is functional.
Assay [12] concerns H4. Put plainly: Increase in long-lived protein degradation in human H4 cells after 4 hrs relative to control. The format is functional. Set-up: concentration or dose not given beside the values.
Assay [13] concerns H4. Put plainly: Increase in long-lived protein degradation in human H4 cells after 24 hrs relative to control. Also on record: concentration or dose not given beside the values. The format is functional.
For assay [14], the system named is H4. As to the kind of experiment: Induction of light chain 3-GFP level in human H4 cells at 5.4 uM after 24 hrs by high throughput fluorescence microscopy relative to control. The assay is classed as functional. The method in brief: as §3
Assay [15] deals with T1, Serine/threonine-protein kinase mTOR. As to the kind of experiment: Effect on mTOR phosphorylation in human H4 cells at 3.9 uM after 4 hrs. The format is cell-based. The method in brief: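 H4 cells exposed to compound for 4 h. Lysates analysed by Western blot with anti-phospho and anti-total mTOR antibodies, with actin as loading control. Rapamycin served as reference.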

In assay [16] the test system is H4. Put plainly: Increase in light chain 3-GFP+ autophagosome vesicle area per cell in human H4 cells at 3.9 uM after 24 hrs by high throughput fluorescence microscopy relative to control. The assay is classed as functional. The method in brief: as §1
For assay [17], the system named is H4. As to the kind of experiment: Increase in light chain 3-GFP+ autophagosome vesicle intensity per cell in human H4 cells at 3.9 uM after 24 hrs by high throughput fluorescence microscopy relative to control. The assay is classed as functional. A digest of the protocol: as §1
For assay [18], the system named is H4. Put plainly: Increase in FYVE-RFP+ vesicle intensity per cell in human H4 cells after 2 hrs relative to control. Also on record: concentration or dose not given beside the values. The format is functional. The method in brief:
as §4

In assay [19] the test system is H4. Put plainly: Increase in FYVE-RFP+ vesicle intensity per cell in human H4 cells after 4 hrs relative to control. The format is functional. Set-up: concentration or dose not given beside the values. The method in brief:
as §4

Assay [20] has as its system H4. As to the kind of experiment: Increase in FYVE-RFP+ vesicle intensity per cell in human H4 cells after 8 hrs relative to control. The assay is classed as functional. Also on record: concentration or dose not given beside the values. The method in brief:
as §4

The subject of assay [21] is H4. As to the kind of experiment: Increase in ratio of light chain 3 subunit 2 to light chain 3 subunit 1 in human H4 cells at 3.9 uM after 4 hrs by Western blot. The assay is classed as functional, cell-based. A digest of the protocol: (§5)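 H4 cells were treated with each compound for 4 h, then lysed. Lysates were immunoblotted with anti-LC3 antibody, with actin as loading control. LC3II and LC3I bands were compared as an LC3II/LC3I ratio.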

In assay [22] the test system is H4. Put plainly: Induction of light chain 3-GFP level in human H4 cells at 3.9 uM after 24 hrs by high throughput fluorescence microscopy relative to control. The assay is classed as functional. The method in brief: as §3
Assay [23] deals with H4. As to the kind of experiment: Increase in light chain 3-GFP+ autophagosome vesicle number per cell in human H4 cells at 3.9 uM after 24 hrs by high throughput fluorescence microscopy relative to control. The format is functional. The method in brief:
as §3

Assay [24] deals with T1, Serine/threonine-protein kinase mTOR. As to the kind of experiment: Effect on mTOR phosphorylation in human H4 cells at 0.2 uM after 4 hrs. The format is cell-based. The method in brief: as §2
Assay [25] concerns H4. As to the kind of experiment: Increase in light chain 3-GFP+ autophagosome vesicle area per cell in human H4 cells at 0.2 uM after 24 hrs by high throughput fluorescence microscopy relative to control. The format is functional. A digest of the protocol: (§6)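 H4 cells stably expressing LC3-GFP, seeded in 96-well plates and exposed to compound for 24 h; screening concentrations were 3–12 μM, with rapamycin 0.22 μM and bafilomycin A1 0.40 μM. Cells fixed in 4% paraformaldehyde and stained with 3 μg/ml DAPI. Number, size and intensity of LC3-GFP spots measured by high-throughput fluorescence microscopy and expressed as percent of DMSO-treated wells. Rapamycin was the positive control. Triplicate wells, mean ± SD; experiments repeated three times.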

Assay [26] concerns H4. As to the kind of experiment: Induction of light chain 3-GFP level in human H4 cells at 0.2 uM after 24 hrs by high throughput fluorescence microscopy relative to control. The format is functional.
In assay [27] the test system is H4. Put plainly: Increase in light chain 3-GFP+ autophagosome vesicle intensity per cell in human H4 cells at 0.2 uM after 24 hrs by high throughput fluorescence microscopy relative to control. The format is functional. The method in brief:
as §6

Assay [28] concerns H4. As to the kind of experiment: Increase in ratio of light chain 3 subunit 2 to light chain 3 subunit 1 in human H4 cells at 0.2 uM after 4 hrs by Western blot. The assay is classed as functional, cell-based. A digest of the protocol: as §5
The subject of assay [29] is H4. As to the kind of experiment: Increase in light chain 3-GFP+ autophagosome vesicle number per cell in human H4 cells at 0.2 uM after 24 hrs by high throughput fluorescence microscopy relative to control. The assay is classed as functional. A digest of the protocol: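 H4 cells stably expressing LC3-GFP were grown in DMEM with 10% FBS and 2 mM L-glutamine at 37°C, 5% CO2. They were exposed to each compound for 24 h, with DMSO as negative and rapamycin as positive control. Cells were then fixed in 4% paraformaldehyde and stained with 3 μg/ml DAPI. High-throughput fluorescence imaging scored LC3-GFP spot number, size and intensity, expressed relative to DMSO. Mean ± SD of triplicates; experiments repeated three times.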

Active and inactive are the calls of the source. The calls are words filed in the database; no cut-off is given here.

The values below come from ChEMBL document CHEMBL1145471, “Small molecule regulators of autophagy identified by an image-based high-throughput screen” (Proc Natl Acad Sci U S A, 2007).

For the molecule `O=c1[nH]c2ccccc2n1C1CCN(CCCC(c2ccc(F)cc2)c2ccc(F)cc2)CC1` [PIMOZIDE], the outcome in the assay on H4 [1] was Active. Also, the Activity entry was “Dose-dependent effect” with H4 [2]; 290.43% with H4 [3]; 447.75% in the assay with H4 [5]; 218.96% in the assay with H4 [6]; 94.42% with H4 [7]; 103.96% in the assay on H4 [8]. In addition, the Activity in the assay with H4 [9] stood at 73.64%; in the assay on H4 [10] it was 129.13%; in the assay with H4 [11], 155.8%; in the assay on H4 [12], 152.01%; in the assay with H4 [13], 162.47%; in the assay on H4 [14] it was 127.14%. Further, the outcome in assay [4] was inactive.

As for `COC(=O)C1=C(C)NC(C)=C(C(=O)OCCCN2CCC(c3ccccc3)(c3ccccc3)CC2)[C@H]1c1cccc([N+](=O)[O-])c1` [NIGULDIPINE], the Activity result is “Dose-dependent effect” in the assay with H4 [2]; 405.33% with H4 [16]; 777.92% in the assay on H4 [17]; 147.18% in the assay on H4 [18]; 148.26% in the assay on H4 [19]; 125.53% in the assay on H4 [20]. The Activity in the assay with H4 [10] is listed as 71.65%; in the assay with H4 [11], 107.42%; in the assay with H4 [12], 105.68%; with H4 [13], 117.85%; in the assay with H4 [22] it was 132.78%; in the assay on H4 [23], 282.89%. The result in [15] was inactive. The outcome in the assay on H4 [21] was Active.

`CO[C@H]1C[C@@H]2CC[C@@H](C)[C@@](O)(O2)C(=O)C(=O)N2CCCC[C@H]2C(=O)O[C@H]([C@H](C)C[C@@H]2CC[C@@H](O)[C@H](OC)C2)CC(=O)[C@H](C)/C=C(\C)[C@@H](O)[C@@H](OC)C(=O)[C@H](C)C[C@H](C)/C=C/C=C/C=C/1C` [SIROLIMUS]: the Activity result in the assay on H4 [2] is “Dose-dependent effect”; in the assay with H4 [25], 259.68%; with H4 [26], 88.62%; in the assay with H4 [27], 285.38%; with H4 [19] it was 131.41%; with H4 [20], 152.35%. Besides, the Activity in the assay with H4 [10] was 159.89%; with H4 [11], 171.67%; in the assay on H4 [12] it was 149.89%; with H4 [13], 165.87%; in the assay with H4 [29], 205.66%. The AC50 result in assay [24] is reported as “Not Active”. For the same molecule, the outcome in the assay with H4 [28] was Active.
